# What was measured:
# [1] = folding enthalpy; higher = less favourable; fluorescence melt of hairpins on a sequencing array, two-state fit; settings: sodium 0.088 M
# Outline: (§1)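 With Cy3 and quencher oligos annealed, library hairpins on a sequenced MiSeq flow cell were imaged for Cy3 fluorescence in 50 mM Na-HEPES pH 8.0, 25 mM NaCl, in 2.5 °C steps up to 60 °C. Melting temperature and folding enthalpy were derived from bootstrapped two-state fits of signals normalised to pre-quench Cy3 and to control constructs. Four replicates were combined by inverse variance, with fitted temperatures raised by 9.35 °C to match UV melts.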
# [2] = melting temperature; fluorescence melt of hairpins on a sequencing array, two-state fit, raised by 9.35 °C to match UV melts; settings: sodium 0.088 M
# Outline: as §1
Sequence,folding enthalpy [1],Tm [2]
GCCCGCTCGAAAGAGGGC (((..(((....)))))),-40.6 kcal/mol,54.6 °C
GCCCGGACGAAAGTCGGC (((..(((....)))))),-14.5 kcal/mol,50.9 °C
GCCCGGCGAAAGCAGAGC ((.(.((....)).).)),-14.4 kcal/mol,47.4 °C
GCCCGGCGAAAGCGGCGC ((.(.((....)).).)),-21.1 kcal/mol,64.6 °C
GCCCGTGGAAACACAGGC (((.(((....))).))),-29.8 kcal/mol,50.4 °C
GCCCGTGGAAACGTGGGC ((((..(....)..)))),-31.2 kcal/mol,54.9 °C
GCCCTAGAAATAGGGC ((((((....)))))),-37.2 kcal/mol,59.1 °C
GCCCTAGGAAACTAGGAC (.(((((....))))).),-19.6 kcal/mol,37.7 °C
GCCCTCCCGAAAGGGGGC (((..(((....)))))),-16.1 kcal/mol,58 °C
GCCCTCGAAAGAGAAGGC ((((((....)))..))),-22.2 kcal/mol,48.3 °C
GCCCTCGAAAGAGCAGGC ((((((....)))..))),-24.8 kcal/mol,44.9 °C
GCCCTCGAAAGAGCCGGC ((((((....)))..))),-18.4 kcal/mol,40.4 °C
GCCCTCGAAAGAGTAGGC ((((((....)))..))),-29.5 kcal/mol,49 °C
GCCCTCGAAAGAGTTGGC ((((((....)))..))),-23.2 kcal/mol,44 °C
GCCCTCGGAAACGGGGGC ((((.((....)).)))),-32.7 kcal/mol,66.9 °C
GCCCTGCGAAAGCAAAGC ((..(((....)))..)),-6.64 kcal/mol,29.2 °C
GCCCTGCGAAAGCACAGC ((..(((....)))..)),-8.54 kcal/mol,27.4 °C
GCCCTGCGAAAGCAGTGC ((.((((....)))).)),-17.3 kcal/mol,58.5 °C
GCCCTGCGAAAGCATGGC (((.(((....))).))),-48.3 kcal/mol,56.3 °C
GCCCTGCGAAAGCGGAGC ((.(.((....)).).)),-15.5 kcal/mol,51.5 °C
GCCCTGCGAAAGCTCGGC (((..((....))..))),-19.3 kcal/mol,46.9 °C
GCCCTGCGAAAGCTGTGC ((.(.((....)).).)),-15.7 kcal/mol,38.9 °C
GCCCTGGCGAAAGCCGGC (((..(((....)))))),-11.1 kcal/mol,52 °C

Sequence,folding enthalpy [1],Tm [2]
GCCCTGGGAAACCGGGGC ((((.((....)).)))),-43.1 kcal/mol,66.2 °C
GCCCTGTCGAAAGACGGC (((..(((....)))))),-15.4 kcal/mol,44.5 °C
GCCCTTCGAAAGAAGGC (((.(((....)))))),-21.4 kcal/mol,52.9 °C
GCCGAACCGAAAGGTGGC (((..(((....)))))),-26.4 kcal/mol,53.1 °C
GCCGAACGAAAGTTGGGC (((.(((....))).))),-38.8 kcal/mol,58.5 °C
GCCGAAGGAAACTCCGGC ((((.((....)).)))),-28 kcal/mol,48.3 °C
GCCGAAGGAAACTTCAGC ((.((((....)))).)),-11.7 kcal/mol,32.9 °C
GCCGACACGAAAGTGGGC (((..(((....)))))),-24.5 kcal/mol,53.1 °C
GCCGACGAAAGTCAGGGC ((((((....)))..))),-36.8 kcal/mol,55.1 °C
GCCGACGAAAGTCCCGGC ((((((....)))..))),-20.9 kcal/mol,49.6 °C
GCCGACGAAAGTCTAGGC ((((((....)))..))),-34.1 kcal/mol,52.7 °C
GCCGAGCGAAAGCACAGC ((.(.((....)).).)),-15.1 kcal/mol,40.1 °C
GCCGAGCGAAAGCGCAGC ((.(.((....)).).)),-14.4 kcal/mol,49.4 °C
GCCGAGCGAAAGCGTGGC (((..((....))..))),-25.4 kcal/mol,68.3 °C
GCCGAGCGAAAGCTGGC (((.(((....)))))),-25.1 kcal/mol,68.6 °C
GCCGAGGGAAACCCCAGC ((.(.((....)).).)),-11.3 kcal/mol,25.2 °C
GCCGAGGGAAACCCCGAC (.((.((....)).)).),-13.8 kcal/mol,31 °C
GCCGAGGGAAACCCCGGC ((((.((....)).)))),-40.2 kcal/mol,59.9 °C
GCCGATGGAAACATTGGC (((.(((....))).))),-55.2 kcal/mol,54.6 °C
GCCGCAACGAAAGTTGGC (((..(((....)))))),-11.2 kcal/mol,48 °C
GCCGCAGGAAACCGCAGC ((.((.(....).)).)),-9.87 kcal/mol,31.2 °C
GCCGCAGGAAACCGCGAC (.(((.(....).))).),-15.6 kcal/mol,35.9 °C
GCCGCAGGAAACTGTGGC (((.(((....))).))),-39.4 kcal/mol,60.3 °C

Sequence,folding enthalpy [1],Tm [2]
GCCGCCCGAAAGGGGGC (((.(((....)))))),-18 kcal/mol,68.7 °C
GCCGCCGAAAGGCAAGGC ((((((....)))..))),-24.6 kcal/mol,65.5 °C
GCCGCCGAAAGGCATGGC ((((((....)))..))),-19.9 kcal/mol,63 °C
GCCGCCGAAAGGCCCGGC ((((((....)))..))),-17.4 kcal/mol,48 °C
GCCGCCGAAAGGCGTGGC ((((((....)))..))),-12.6 kcal/mol,60.1 °C
GCCGCCGCGAAAGCGGGC (((..(((....)))))),-5.71 kcal/mol,64 °C
GCCGCGCGAAAGCACAGC ((.(.((....)).).)),-13.6 kcal/mol,46.9 °C
GCCGCGCGAAAGCACTGC ((.(.((....)).).)),-18.7 kcal/mol,38.2 °C
GCCGCGCGAAAGCAGGGC (((..((....))..))),-23.1 kcal/mol,61.5 °C
GCCGCGCGAAAGCGGAGC ((..(((....)))..)),-12.8 kcal/mol,52.5 °C
GCCGCGCGAAAGCGGTGC ((..(((....)))..)),-16.2 kcal/mol,58 °C
GCCGCGCGAAAGCTCCGC ((.(.((....)).).)),-7.61 kcal/mol,33.2 °C
GCCGCTCGAAAGAGGGC (((.(((....)))))),-22.9 kcal/mol,55.2 °C
GCCGCTGCGAAAGCAGGC (((..(((....)))))),-9.88 kcal/mol,65.1 °C
GCCGCTGGAAACAACGGC ((((.((....)).)))),-37.1 kcal/mol,54.3 °C
GCCGGAGGAAACTCTGGC (((.(((....))).))),-34.6 kcal/mol,54.8 °C
GCCGGCGAAAGCCTAGGC ((((((....)))..))),-24.5 kcal/mol,60.1 °C
GCCGGCGAAAGCCTGGGC ((((((....)))..))),-24.5 kcal/mol,60 °C
GCCGGGCCGAAAGGCGGC (((..(((....)))))),-17.6 kcal/mol,59.4 °C
GCCGGGCGAAAGCCTCGC ((..(((....)))..)),-11.1 kcal/mol,48.3 °C
GCCGGGCGAAAGCGGGGC (((..((....))..))),-22.9 kcal/mol,63.3 °C
GCCGGGCGAAAGCTCCGC ((.(.((....)).).)),-13.1 kcal/mol,45.2 °C
GCCGGGCGAAAGCTCTGC ((.(.((....)).).)),-18.5 kcal/mol,41.4 °C

Sequence,folding enthalpy [1],Tm [2]
GCCGGGCGAAAGCTTGGC (((..((....))..))),-24.4 kcal/mol,65.3 °C
GCCGGGGGAAACCCCAGC ((.((((....)))).)),-21.2 kcal/mol,50.3 °C
GCCGGGGGAAACTCCGGC (((((.(....).))))),-39.3 kcal/mol,68.5 °C
GCCGGTACGAAAGTAGGC (((..(((....)))))),-24.7 kcal/mol,48.7 °C
GCCGGTCGAAAGACAGGC (((.(((....))).))),-41.7 kcal/mol,69 °C
GCCGGTGGAAACACCGAC (.(((((....))))).),-12.4 kcal/mol,55.3 °C
GCCGTCCGAAAGGAGGC (((.(((....)))))),-27.4 kcal/mol,58.4 °C
GCCGTCGAAAGACCGGC ((((((....))).))),-36.8 kcal/mol,60.5 °C
GCCGTCGAAAGACCGGGC ((((((....)))..))),-22.1 kcal/mol,50.3 °C
GCCGTCGAAAGACTGGGC ((((((....)))..))),-26.4 kcal/mol,53.7 °C
GCCGTCGGAAACGATGGC (((.(((....))).))),-41.1 kcal/mol,65.5 °C
GCCGTCTCGAAAGAGGGC (((..(((....)))))),-24.9 kcal/mol,50.6 °C
GCCGTGCCGAAAGGCGGC (((..(((....)))))),-13.9 kcal/mol,66.8 °C
GCCGTGCGAAAGCATCGC ((..(((....)))..)),-11.1 kcal/mol,50.2 °C
GCCGTGCGAAAGCCAGGC (((..((....))..))),-23.9 kcal/mol,62.8 °C
GCCGTGCGAAAGCTCCGC ((.(.((....)).).)),-11.2 kcal/mol,40.4 °C
GCCGTGGGAAACCACGAC (.(((((....))))).),-14.8 kcal/mol,52 °C
GCCGTTCCGAAAGGAGGC (((..(((....)))))),-24.4 kcal/mol,50.7 °C
GCCGTTGGAAACAGCGGC ((((.((....)).)))),-39.8 kcal/mol,60.3 °C
GCCGTTGGAAACGATGGC (((.(.(....).).))),-23.1 kcal/mol,42.9 °C
GCCTAAGGAAACTTGGGC (((.(((....))).))),-37 kcal/mol,48.9 °C

# Reference: the array DNA melting data of Ke et al. (doi:10.1101/2024.01.08.574731)
